Source: the RNAGym collection of RNA variant scans (doi:10.1126/science.aae0568)
Variants at the floor of the assay were thinned out.

B1: tRNA (parent)
chain: GUUCCGUUGGCGUAAUGGUAACGCGUCUCCCUCCUAAGGAGAAGACUGCGGGUUCGAGUCCCGUACGGAACG

Variants of: B1
Assay: yeast fitness relative to wild type (ratio to wild type); higher = fitter; tRNA-Arg(CCU), competitive growth, 37 C, YPD
Method in brief: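 Amplicons of the tRNA-Arg(CCU) gene were sequenced, 100-nucleotide paired-end, from the start population and from each end population of a pooled yeast competition. The competition, in six parallel replicates, lasted 24 hours in YPD at 37°C. Fitness relative to wild type was calculated from changes in genotype frequencies. Genotypes had to have ≥ 100 starting reads, and estimates < 0.5 were set to 0.5.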

| Variant | yeast fitness |
| --- | --- |
| A43U A45C G67C | ≤ 0.5 |
| C33G A42U | 0.73 |
| U3A C34A C60U | ≤ 0.5 |
| U19C G50A C55A C62U | ≤ 0.5 |
| G10C U54A | ≤ 0.5 |
| A37G C61A C66U | ≤ 0.5 |
| G9A U28C C49A | ≤ 0.5 |
| A14G G39C A70U | 0.717 |
| U3C G23A C30U C33A G41C A42U | ≤ 0.5 |
| G18A G41A C66G | ≤ 0.5 |
| U2A U8C C24G A43U C46U | ≤ 0.5 |
| G6C U7G U16G A43G | 0.707 |
| C5A G17C G25A | ≤ 0.5 |
| C31G G44C A69C | 0.611 |
| C4G U13C A45U G56C | ≤ 0.5 |
| U16A G25A U32C | 0.889 |
| G25C U28C U59C | 0.694 |
| C22U C24U U35A A42C A57C | 0.638 |
| C5G A20G A36C G50A G51A A69C | ≤ 0.5 |
| C4U C60G G67A | ≤ 0.5 |
| A14G G39C G68A A70U | ≤ 0.5 |
| G17C G23C C33G G50A G68A | ≤ 0.5 |
| U13C U59G G68C | ≤ 0.5 |
| C4G U8G C60A U64A C66U | 0.711 |

| Variant | yeast fitness |
| --- | --- |
| G6C A21C C22G | ≤ 0.5 |
| G44A C60U G67C | 0.545 |
| U16A C34U U47C A57U | ≤ 0.5 |
| G9C C49U C55U U64C | ≤ 0.5 |
| G12C U26C A43C U54C | ≤ 0.5 |
| A15C C46U C66A | 0.55 |
| U28A U35C A37C | 0.647 |
| C24G C33U A65U | ≤ 0.5 |
| C24A C49U C62U | 0.654 |
| C4U G52A C55U U64C | ≤ 0.5 |
| G6C C55G G68A | ≤ 0.5 |
| C4A C5A C34A A43G | ≤ 0.5 |
| G23C U47C | 0.681 |
| G6C G25C A40U A65C | ≤ 0.5 |
| G9C C24G G41A G52A C66U | 0.602 |
| C4U G18A G39C G58C G67A | ≤ 0.5 |
| C33U G44A | 0.652 |
| C11U A15G G58C | 0.725 |
| U54C A65C | 0.862 |
| G9C C27A C30A | ≤ 0.5 |
| A42G A45C G48C C66U | ≤ 0.5 |
| G9A C46A C61A | 0.53 |
| U3C G23A U35G A42G | ≤ 0.5 |
| U2A U3C U26C U35A C62A | ≤ 0.5 |

| Variant | yeast fitness |
| --- | --- |
| U2G A21C C22U | 0.575 |
| G9C G41A C60G A65G | ≤ 0.5 |
| C11U G25A C29A A42C A45G | ≤ 0.5 |
| G6C A14G A20C C66U | ≤ 0.5 |
| A20C A36U | 0.635 |
| G12C C24U C30U C60A | ≤ 0.5 |
| C24A U32G A36U A57C | ≤ 0.5 |
| U26C C29G A69U | 0.572 |
| C4G U13C A15G G48A C61A | 0.672 |
| C4A C46A | 0.997 |
| A21U C22G C31U U54A C55U | ≤ 0.5 |
| C24G C27A A45C C62G | ≤ 0.5 |
| U13A G18C C27U A40G G41A A45U | ≤ 0.5 |
| C33A A40U G51U U64A | ≤ 0.5 |
| U16G C22U A37U G50C | ≤ 0.5 |
| U19C A20U C22U C27G G39U | ≤ 0.5 |
| U16C C24G U32A A69C | ≤ 0.5 |
| U3A A40G C55G | 0.813 |
| A21C C27U C49U | 0.679 |
| G9A A45U G50A G58C | 0.975 |
| A21G C29U A45U G67U | ≤ 0.5 |
| A43U A69C A70C | 0.601 |
| U32C A40G G48C A69U A70U | ≤ 0.5 |
| C11U C24U U53A C66U | ≤ 0.5 |

| Variant | yeast fitness |
| --- | --- |
| U7A A45U C60A | ≤ 0.5 |
| C30G A43C C60G | ≤ 0.5 |
| C34G U47C C49U | 0.638 |
| G18A C49G C60G | ≤ 0.5 |
| G9C G58C U59A C60U | ≤ 0.5 |
| C27A C31G | 0.957 |
| C29U C61A | 0.611 |
| G25A C55U U59C A65C | ≤ 0.5 |
| U7C C24U A70G | 0.666 |
| A21G G48C A57G G63A | ≤ 0.5 |
| G23A C31A G50C C55G | 0.548 |
| C31A G38C | 0.749 |
| G6A C31G C49A G68C | 0.536 |
| C34A C55A | 0.566 |
| U28C C49U G52A | 0.619 |
| G6C C33G A36C | ≤ 0.5 |
| U19A G51C | 0.636 |
| C4G G9A G50C G67A | ≤ 0.5 |
| C4G G9C C33G C66U | 0.72 |
| G9A U26G C46U | 0.726 |
| U8C C22A G39A U47A | ≤ 0.5 |
| G9A A15U A45U | 0.533 |
| U28G C62U | 0.737 |
| U7A A20U G52A | ≤ 0.5 |

| Variant | yeast fitness |
| --- | --- |
| C33U A37U G51C A65U | 0.584 |
| G23C U26A G50A A65C | 0.533 |
| A15C U16A G56C A57C C60U | ≤ 0.5 |
| C31U C33U A42C C49U | ≤ 0.5 |
| C11A A20C C24U C55G | 0.617 |
| C22U A65U | 0.748 |
| U3A A20G G56A | 0.707 |
| U2C G50A | 0.878 |
| C5A A20C C24A | 0.575 |
| C33A C49A | 0.597 |
| U3G C33U A37C A65C | ≤ 0.5 |
| C11G G25A C27U | 0.687 |
| A15C A21G C27G | ≤ 0.5 |
| C24G | 0.609 |
| A21U A36U | 0.592 |
| U2G U28A C33U C46G | ≤ 0.5 |
| U8A G25A C33G A42G G50A | ≤ 0.5 |
| U2C A40G A45C | ≤ 0.5 |
| C5U G17C C30G | ≤ 0.5 |
| U16A C34U G38A A42U | ≤ 0.5 |
| A20C C29U C31G U32A C33A U53C | ≤ 0.5 |
| U3C U19C C24A G58A | ≤ 0.5 |
| C27G C46U C60U A69U | ≤ 0.5 |
| U3G C22A C24U U35G A45U | ≤ 0.5 |

| Variant | yeast fitness |
| --- | --- |
| G58A C61U A70G | 1.02 |
| C5A A42C G63C | ≤ 0.5 |
| A42U G44C U53C | ≤ 0.5 |
| U16G C60U | 0.772 |
| G9A A45G | 1.01 |
| C5A C22G C27G A36U A40C G67A | ≤ 0.5 |
| C4U A21C C27U G63A A65G | ≤ 0.5 |
| G38C G56A G58A A65C | ≤ 0.5 |
| G9C U54C | 0.704 |
| A36U C61G | 0.698 |
| C29A G38A | 0.764 |
| C22U U26G U35A A45G G50A | 0.648 |
| G12C C61A C62A | ≤ 0.5 |
| C11U C34A A36C G67C | ≤ 0.5 |
| G6A A20C C55A | 0.583 |
| C5A A20U C55U C61U A65G | ≤ 0.5 |
| A15C C22A A70U | ≤ 0.5 |
| C5A A15G C34U A40C G56A G63A | ≤ 0.5 |
| G6A A40G G44A | 0.614 |
| A15U U26G U35A G41A | ≤ 0.5 |
| C31G A40U | 0.998 |
| C30G U35A G51C | 0.628 |
| U2G A40U C55U | ≤ 0.5 |
| C29G C34U G63A G67A A69G | ≤ 0.5 |

| Variant | yeast fitness |
| --- | --- |
| G39A C55G | 0.726 |
| C29U C49U C61A | ≤ 0.5 |
| A20C C30A A37G U59A | ≤ 0.5 |
| A21G C31G | 1.05 |
| U13G C49U U59C | ≤ 0.5 |
| C22G G39A | 0.773 |
| U8C C33G A43C C66A | ≤ 0.5 |
| C4A U53C G68C | 0.553 |
| C5U U26C A70U | 0.723 |
| U19C C49A | 0.606 |
| U26C C29U G63A | 0.672 |
| C11G C29A U35G A43G A70C | ≤ 0.5 |
| C4G C11G U26A A65G | ≤ 0.5 |
| G18C G51A A57G C66A | ≤ 0.5 |
| G6A A37U C55G C66U | ≤ 0.5 |
| U2A G17C C46U | ≤ 0.5 |
| C60A C61G | 0.635 |
| G18A C49A G63A | ≤ 0.5 |
| A43U A70C | 0.898 |
| C4G C5A C11U C27G A65U G68U | ≤ 0.5 |
| C5G U13C C22G C29G A45C G68C A69G | ≤ 0.5 |
| G9A U54A A69C | 0.746 |
| G9A | 0.991 |
